Laboratory results taken from ChEMBL document CHEMBL3585281, “Antibacterial Labdane Diterpenoids from Vitex vestita” (2015).
Values after ≈ are worked out from the molar mass of the structure shown.

Legend:
Format in all cases: functional
[1] = test system: Staphylococcus aureus; test: Antibacterial activity against Staphylococcus aureus CIP 483 after 18 hrs by agar dilution method; conditions: CIP 483, 18 h
Procedure, shortened: (§1)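 Agar-dilution MIC against Gram-positive strains. Compounds in DMSO, geometric dilutions giving final 100−0.75 mg/L in Mueller Hinton agar. Strains grown 18 h at 37 °C in trypticase soy broth, diluted in sterile water, spotted by Steers inoculator (about 1000 UFC/spot). Plates incubated 18 h at 37 °C; DMSO blank; ofloxacin positive control. MIC = lowest concentration with no visible growth.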

[2] = test system: Staphylococcus intermedius; test: Antibacterial activity against Staphylococcus intermedius N987 after 18 hrs by agar dilution method; conditions: N987, 18 h; procedure, shortened: as §1
[3] = test system: Listeria monocytogenes; test: Antibacterial activity against Listeria monocytogenes CIP 103575 after 18 hrs by agar dilution method; conditions: CIP 103575, 18 h; procedure, shortened: as §1
[4] = test system: Staphylococcus aureus; test: Antibacterial activity against Staphylococcus aureus ATCC 25923 after 18 hrs by agar dilution method; conditions: ATCC 25923, 18 h; procedure, shortened: as §1
[5] = test system: Staphylococcus aureus; test: Antibacterial activity against Staphylococcus aureus CRBIP 2121 after 18 hrs by agar dilution method; conditions: CRBIP 2121, 18 h; procedure, shortened: as §1
[6] = test system: Bacillus cereus; test: Antibacterial activity against Bacillus cereus CIP 6624 after 18 hrs by agar dilution method; conditions: CIP 6624, 18 h; procedure, shortened: as §1
[7] = test system: Staphylococcus aureus; test: Antibacterial activity against Staphylococcus aureus CIP 5710 after 18 hrs by agar dilution method; conditions: CIP 5710, 18 h; procedure, shortened: as §1
[8] = test system: Mammaliicoccus sciuri; test: Antibacterial activity against Staphylococcus sciuri N993 after 18 hrs by agar dilution method; conditions: N993, 18 h; procedure, shortened: as §1
[9] = test system: Listeria monocytogenes; test: Antibacterial activity against Listeria monocytogenes N783 after 18 hrs by agar dilution method; conditions: N783, 18 h; procedure, shortened: as §1
[10] = test system: Enterococcus avium; test: Antibacterial activity against Enterococcus avium CIP 104053 after 18 hrs by agar dilution method; conditions: CIP 104053, 18 h; procedure, shortened: as §1
[11] = test system: Staphylococcus aureus; test: Antibacterial activity against Staphylococcus aureus ATCC 9144 oxford after 18 hrs by agar dilution method; procedure, shortened: as §1
[12] = test system: Listeria monocytogenes; test: Antibacterial activity against Listeria monocytogenes N836 after 18 hrs by agar dilution method; conditions: N836, 18 h; procedure, shortened: as §1
[13] = test system: Enterococcus faecalis; test: Antibacterial activity against Enterococcus faecalis N518 after 18 hrs by agar dilution method; conditions: N518, 18 h; procedure, shortened: as §1
[14] = test system: Enterococcus faecium; test: Antibacterial activity against Enterococcus faecium CIP 103014 after 18 hrs by agar dilution method; conditions: CIP 103014, 18 h; procedure, shortened: as §1
[15] = test system: Listeria innocua; test: Antibacterial activity against Listeria innocua E044 after 18 hrs by agar dilution method; conditions: E044, 18 h; procedure, shortened: as §1
[16] = test system: Listeria monocytogenes; test: Antibacterial activity against Listeria monocytogenes N851 after 18 hrs by agar dilution method; conditions: N851, 18 h; procedure, shortened: as §1
[17] = test system: Staphylococcus epidermidis; test: Antibacterial activity against Staphylococcus epidermidis CIP 53124 after 18 hrs by agar dilution method; conditions: CIP 53124, 18 h; procedure, shortened: as §1
[18] = test system: Enterococcus faecium; test: Antibacterial activity against Enterococcus faecium CIP 107387 after 18 hrs by agar dilution method; conditions: CIP 107387, 18 h; procedure, shortened: as §1
[19] = test system: Staphylococcus aureus; test: Antibacterial activity against Staphylococcus aureus CIP 7625 after 18 hrs by agar dilution method; conditions: CIP 7625, 18 h; procedure, shortened: as §1
[20] = test system: Staphylococcus saprophyticus; test: Antibacterial activity against Staphylococcus saprophyticus E260 after 18 hrs by agar dilution method; conditions: E260, 18 h; procedure, shortened: as §1
[21] = test system: Enterococcus gallinarum; test: Antibacterial activity against Enterococcus gallinarum N489 after 18 hrs by agar dilution method; conditions: N489, 18 h; procedure, shortened: as §1
[22] = test system: HCT-116; test: Cytotoxicity against human HCT116 cells assessed as growth inhibition at 10^-6 M after 72 hrs by MTS assay relative to control; conditions: HCT-116, 72 h, read-out: GI
Procedure, shortened: (§2)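 Cells from ATCC; HCT-116 grown in RPMI 1640 and MRC5 in DMEM, each with 10% FCS and 1% glutamine, 37 °C, 5% CO2. Seeded at 2.5 × 10^3 cells/well, cultured 24 h, then exposed to compounds at 1 and 10 μM final for 72 h. MTS read-out, absorbance 490 nm; percent index from treated/control OD490 × 100, three experiments.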

[23] = test system: Enterococcus casseliflavus; test: Antibacterial activity against Enterococcus casseliflavus N487 after 18 hrs by agar dilution method; conditions: N487, 18 h; procedure, shortened: as §1
[24] = test system: Enterococcus gallinarum; test: Antibacterial activity against Enterococcus gallinarum N492 after 18 hrs by agar dilution method; conditions: N492, 18 h; procedure, shortened: as §1
[25] = test system: Bacillus spizizenii; test: Antibacterial activity against Bacillus subtilis ATCC 6633 after 18 hrs by agar dilution method; conditions: ATCC 6633, 18 h; procedure, shortened: as §1
[26] = test system: Enterococcus casseliflavus; test: Antibacterial activity against Enterococcus casseliflavus CIP 103018 after 18 hrs by agar dilution method; conditions: CIP 103018, 18 h; procedure, shortened: as §1
[27] = test system: MRC5; test: Cytotoxicity against human MRC5 cells assessed as growth inhibition at 10^-5 M after 72 hrs by MTS assay relative to control; conditions: MRC5, 72 h, read-out: GI; procedure, shortened: as §2
[28] = test system: Enterococcus faecalis; test: Antibacterial activity against Enterococcus faecalis CIP 103214 after 18 hrs by agar dilution method; conditions: CIP 103214, 18 h; procedure, shortened: as §1
[29] = test system: MRC5; test: Cytotoxicity against human MRC5 cells assessed as growth inhibition at 10^-6 M after 72 hrs by MTS assay relative to control; conditions: MRC5, 72 h, read-out: GI; procedure, shortened: as §2
[30] = test system: Enterococcus faecalis; test: Antibacterial activity against Enterococcus faecalis N520 after 18 hrs by agar dilution method; conditions: N520, 18 h; procedure, shortened: as §1
[31] = test system: Enterococcus durans; test: Antibacterial activity against Enterococcus durans CIP 104999 after 18 hrs by agar dilution method; conditions: CIP 104999, 18 h; procedure, shortened: as §1
[32] = test system: Staphylococcus lugdunensis; test: Antibacterial activity against Staphylococcus lugdunensis ATCC 43809 after 18 hrs by agar dilution method; conditions: ATCC 43809, 18 h; procedure, shortened: as §1
[33] = test system: Enterococcus faecium; test: Antibacterial activity against Enterococcus faecium N823 after 18 hrs by agar dilution method; conditions: N823, 18 h; procedure, shortened: as §1
[34] = test system: Bacillus cereus; test: Antibacterial activity against Bacillus cereus N349 after 18 hrs by agar dilution method; conditions: N349, 18 h; procedure, shortened: as §1
[35] = test system: Enterococcus faecalis; test: Antibacterial activity against Enterococcus faecalis N491 after 18 hrs by agar dilution method; conditions: N491, 18 h; procedure, shortened: as §1
[36] = test system: Enterococcus gallinarum; test: Antibacterial activity against Enterococcus gallinarum CIP 105985 after 18 hrs by agar dilution method; conditions: CIP 105985, 18 h; procedure, shortened: as §1
[37] = test system: Enterococcus faecium; test: Antibacterial activity against Enterococcus faecium N733 after 18 hrs by agar dilution method; conditions: N733, 18 h; procedure, shortened: as §1
[38] = test system: Bacillus cereus; test: Antibacterial activity against Bacillus cereus N190 after 18 hrs by agar dilution method; conditions: N190, 18 h; procedure, shortened: as §1
[39] = test system: Staphylococcus aureus; test: Antibacterial activity against Staphylococcus aureus CIP 53156 after 18 hrs by agar dilution method; conditions: CIP 53156, 18 h; procedure, shortened: as §1
[40] = test system: Bacillus cereus; test: Antibacterial activity against Bacillus cereus N258 after 18 hrs by agar dilution method; conditions: N258, 18 h; procedure, shortened: as §1
[41] = test system: Staphylococcus saprophyticus; test: Antibacterial activity against Staphylococcus saprophyticus CIP 76125 after 18 hrs by agar dilution method; conditions: CIP 76125, 18 h; procedure, shortened: as §1
[42] = test system: Staphylococcus haemolyticus; test: Antibacterial activity against Staphylococcus haemolyticus CIP 8156 after 18 hrs by agar dilution method; conditions: CIP 8156, 18 h; procedure, shortened: as §1
[43] = test system: Corynebacterium striatum; test: Antibacterial activity against Corynebacterium striatum N840 after 18 hrs by agar dilution method; conditions: N840, 18 h; procedure, shortened: as §1
[44] = test system: HCT-116; test: Cytotoxicity against human HCT116 cells assessed as growth inhibition at 10^-5 M after 72 hrs by MTS assay relative to control; conditions: HCT-116, 72 h, read-out: GI; procedure, shortened: as §2
[45] = test system: Enterococcus faecium; test: Antibacterial activity against Enterococcus faecium N490 after 18 hrs by agar dilution method; conditions: N490, 18 h; procedure, shortened: as §1
[46] = test system: Staphylococcus aureus; test: Antibacterial activity against Staphylococcus aureus CIP 53154 after 18 hrs by agar dilution method; conditions: CIP 53154, 18 h; procedure, shortened: as §1
[47] = test system: Enterococcus faecalis; test: Antibacterial activity against Enterococcus faecalis CIP 104676 after 18 hrs by agar dilution method; conditions: CIP 104676, 18 h; procedure, shortened: as §1
[48] = test system: Streptococcus agalactiae; test: Antibacterial activity against Streptococcus agalactiae CIP 103227 after 18 hrs by agar dilution method; conditions: ATCC 13813, 18 h; procedure, shortened: as §1
[49] = test system: Enterococcus hirae; test: Antibacterial activity against Enterococcus hirae CIP 5855 after 18 hrs by agar dilution method; conditions: CIP 5855, 18 h; procedure, shortened: as §1
[50] = test system: Enterococcus faecium; test: Antibacterial activity against Enterococcus faecium N507 after 18 hrs by agar dilution method; conditions: N507, 18 h; procedure, shortened: as §1

MIC [1]: 48 µM (≈ 16.1 µg/mL)
MIC [2]: 24 µM (≈ 8.03 µg/mL)
MIC [3]: 96 µM (≈ 32.1 µg/mL)
MIC [4]: 48 µM (≈ 16.1 µg/mL)
MIC [5]: 48 µM (≈ 16.1 µg/mL)
MIC [6]: 24 µM (≈ 8.03 µg/mL)
MIC [7]: 48 µM (≈ 16.1 µg/mL)
MIC [8]: 96 µM (≈ 32.1 µg/mL)
MIC [9]: 96 µM (≈ 32.1 µg/mL)
MIC [10]: 96 µM (≈ 32.1 µg/mL)
MIC [11]: 48 µM (≈ 16.1 µg/mL)
MIC [12]: 96 µM (≈ 32.1 µg/mL)
MIC [13]: > 96 µM
MIC [14]: > 96 µM
MIC [15]: > 96 µM
MIC [16]: 96 µM (≈ 32.1 µg/mL)
MIC [17]: 48 µM (≈ 16.1 µg/mL)
MIC [18]: > 96 µM
MIC [19]: 48 µM (≈ 16.1 µg/mL)
MIC [20]: 48 µM (≈ 16.1 µg/mL)
MIC [21]: 96 µM (≈ 32.1 µg/mL)
MIC [23]: > 96 µM
MIC [24]: 96 µM (≈ 32.1 µg/mL)
MIC [25]: 12 µM (≈ 4.01 µg/mL)
MIC [26]: > 96 µM
MIC [28]: > 96 µM
MIC [30]: 96 µM (≈ 32.1 µg/mL)
MIC [31]: 48 µM (≈ 16.1 µg/mL)
MIC [32]: 48 µM (≈ 16.1 µg/mL)
MIC [33]: > 96 µM
MIC [34]: 24 µM (≈ 8.03 µg/mL)
MIC [35]: 96 µM (≈ 32.1 µg/mL)
MIC [36]: > 96 µM
MIC [37]: > 96 µM
MIC [38]: 24 µM (≈ 8.03 µg/mL)
MIC [39]: 48 µM (≈ 16.1 µg/mL)
MIC [40]: 24 µM (≈ 8.03 µg/mL)
MIC [41]: 48 µM (≈ 16.1 µg/mL)
MIC [43]: 96 µM (≈ 32.1 µg/mL)
MIC [45]: > 96 µM
MIC [46]: 48 µM (≈ 16.1 µg/mL)
MIC [47]: 96 µM (≈ 32.1 µg/mL)
MIC [48]: 24 µM (≈ 8.03 µg/mL)
MIC [49]: > 96 µM
MIC [50]: > 96 µM
SMILES: C=C1CC[C@H]2C(C)(C)CCC[C@]2(C)[C@H]1C[C@H](O)C1=CC(=O)OC1O (stereo not given in full)
inhibition of growth at 1 µM [22]: 1%
inhibition of growth at 10 µM [27]: 67%
inhibition of growth at 1 µM [29]: 19%
MIC [42]: 24 µM (≈ 8.03 µg/mL)
inhibition of growth at 10 µM [44]: 90%
